# Experimental data published in publication PMC8484140 (Targeted Oncology, 2021).
# “Also recorded” adds a separate entry of the source.
# Key:
# Format in all cases: in vivo, human
# [1] = tested on: HR+/HER2− advanced breast cancer; experiment: Efficacy by RECIST 1.1, additional 21 patients
# In short: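 Additional cohort of 21 postmenopausal women aged ≤65 years. All had ER- and/or PR-positive (>1%) disease, ECOG 0–1 and progression after letrozole/anastrozole, with no prior HDAC inhibitor. […] Response was assessed by RECIST 1.1, with CR/PR confirmed at least 4 weeks after the initial response.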
# [2] = Safety and DLT evaluation
# [3] = Plasma pharmacokinetics of entinostat
# [4] = DLT observation stage, 5 mg group
# [5] = Stage I, 3 mg/week monotherapy, n=4
# [6] = Stage I, 5 mg/week monotherapy, n=12
# [7] = Stage I, 7 mg/week monotherapy, n=3
# [8] = most common grade 3/4 AEs, 19 dose-escalation patients, stage not stated
# [9] = female, human, plasma, po, 3 mg
# [10] = female, human, plasma, po, 3 mg/week
# [11] = female, human, plasma, po, 5 mg
# [12] = female, human, plasma, po, 5 mg/week
# [13] = female, human, plasma, po, 7 mg
# [14] = female, human, plasma, po, 7 mg/week
smiles,measurement,setting,value
Nc1ccccc1NC(=O)c1ccc(CNC(=O)OCc2cccnc2)cc1 [Entinostat],ORR (CR+PR),"[1]; 21 patients, entinostat 5 mg + exemestane 25 mg, 95% CI: 1.17–30.38",9.52%
same,"Clinical benefit rate (CBR, CR+PR+SD over 24 weeks)","[1]; 21 patients, entinostat 5 mg + exemestane 25 mg, 95% CI: 21.82–65.98",42.86%
same,Median progression-free survival,"[1]; additional 21 patients, entinostat 5 mg/week + exemestane 25 mg/day",9.41 months
same,Tolerability,"[2]; 3, 5, 7 mg/week",well tolerated at all doses
same,Grade 3/4 AEs,[2]; [4],16.7%
same,Suspicious DLT (G3 ventricular tachycardia),[2]; [4],one
same,Grade 3/4 AEs,"[2]; DLT observation stage, 7 mg group",33.3%
same,CTCAE grade 3 AE,"[2]; Stage I, 3 mg/week group",no CTCAE grade 3 AE occurred
same,"AKP elevation, entinostat-related AE of all grades",[2]; [5],0 No. (%)
same,"ALT elevation, entinostat-related AE of all grades",[2]; [5],0 No. (%)
same,"AST elevation, entinostat-related AE of all grades",[2]; [5],0 No. (%)
same,"Abdominal pain, entinostat-related AE of all grades",[2]; [5],0 No. (%)
same,"Anemia, entinostat-related AE of all grades",[2]; [5],2 (50) No. (%)
same,"Back pain, entinostat-related AE of all grades",[2]; [5],0 No. (%)
same,"Chest pain, entinostat-related AE of all grades",[2]; [5],0 No. (%)
same,"Creatine increase, entinostat-related AE of all grades",[2]; [5],0 No. (%)
same,"Creatinine phosphokinase increase, entinostat-related AE of all grades",[2]; [5],0 No. (%)
same,"Debilitation, entinostat-related AE of all grades",[2]; [5],0 No. (%)
same,"Diarrhea, entinostat-related AE of all grades",[2]; [5],0 No. (%)
same,"Fatigue, entinostat-related AE of all grades",[2]; [5],0 No. (%)
same,"Flatulence, entinostat-related AE of all grades",[2]; [5],0 No. (%)
same,"Headache, entinostat-related AE of all grades",[2]; [5],0 No. (%)
same,"Hypoalbuminemia, entinostat-related AE of all grades",[2]; [5],0 No. (%)
same,"Hypocalcemia, entinostat-related AE of all grades",[2]; [5],0 No. (%)
same,"Hypokalemia, entinostat-related AE of all grades",[2]; [5],0 No. (%)
same,"Hypoproteinemia, entinostat-related AE of all grades",[2]; [5],0 No. (%)
same,"LDH increase, entinostat-related AE of all grades",[2]; [5],0 No. (%)
same,"Leukopenia, entinostat-related AE of all grades",[2]; [5],3 (75) No. (%)
same,"Limb pain, entinostat-related AE of all grades",[2]; [5],0 No. (%)
same,"Nausea, entinostat-related AE of all grades",[2]; [5],0 No. (%)
same,"Neutropenia, entinostat-related AE of all grades",[2]; [5],3 (75) No. (%)
same,"Palpitation, entinostat-related AE of all grades",[2]; [5],0 No. (%)
same,"Serum Ca^2+ decrease, entinostat-related AE of all grades",[2]; [5],0 No. (%)
same,"Serum Na+ decrease, entinostat-related AE of all grades",[2]; [5],0 No. (%)
same,"Serum albumin decrease, entinostat-related AE of all grades",[2]; [5],0 No. (%)
same,"Serum phosphate decrease, entinostat-related AE of all grades",[2]; [5],0 No. (%)
same,"Serum urea increase, entinostat-related AE of all grades",[2]; [5],0 No. (%)
same,"Thrombocytopenia, entinostat-related AE of all grades",[2]; [5],0 No. (%)
same,"Γ-GT elevation, entinostat-related AE of all grades",[2]; [5],0 No. (%)
same,"α-HBDH elevation, entinostat-related AE of all grades",[2]; [5],0 No. (%)
same,Cases of CTCAE grade 3 AE,"[2]; Stage I, 5 mg/week group",four
same,"AKP elevation, entinostat-related AE of all grades",[2]; [6],2 (16.7) No. (%)
same,"ALT elevation, entinostat-related AE of all grades",[2]; [6],2 (16.7) No. (%)
same,"AST elevation, entinostat-related AE of all grades",[2]; [6],2 (16.7) No. (%)
same,"Abdominal pain, entinostat-related AE of all grades",[2]; [6],2 (16.7) No. (%)
same,"Anemia, entinostat-related AE of all grades",[2]; [6],0 No. (%)
same,"Back pain, entinostat-related AE of all grades",[2]; [6],3 (25) No. (%)
same,"Chest pain, entinostat-related AE of all grades",[2]; [6],2 (16.7) No. (%)
same,"Creatine increase, entinostat-related AE of all grades",[2]; [6],0 No. (%)
same,"Creatinine phosphokinase increase, entinostat-related AE of all grades",[2]; [6],0 No. (%)
same,"Debilitation, entinostat-related AE of all grades",[2]; [6],2 (16.7) No. (%)
same,"Diarrhea, entinostat-related AE of all grades",[2]; [6],0 No. (%)
same,"Fatigue, entinostat-related AE of all grades",[2]; [6],2 (16.7) No. (%)
same,"Flatulence, entinostat-related AE of all grades",[2]; [6],2 (16.7) No. (%)
same,"Headache, entinostat-related AE of all grades",[2]; [6],3 (25) No. (%)
same,"Hypoalbuminemia, entinostat-related AE of all grades",[2]; [6],0 No. (%)
same,"Hypocalcemia, entinostat-related AE of all grades",[2]; [6],0 No. (%)
same,"Hypokalemia, entinostat-related AE of all grades",[2]; [6],0 No. (%)
same,"Hypoproteinemia, entinostat-related AE of all grades",[2]; [6],0 No. (%)
same,"LDH increase, entinostat-related AE of all grades",[2]; [6],0 No. (%)
same,"Leukopenia, entinostat-related AE of all grades",[2]; [6],7 (58.3) No. (%)
same,"Limb pain, entinostat-related AE of all grades",[2]; [6],0 No. (%)
same,"Neutropenia, entinostat-related AE of all grades",[2]; [6],4(33.3) No. (%)
same,"Palpitation, entinostat-related AE of all grades",[2]; [6],2 (16.7) No. (%)
same,"Serum Ca^2+ decrease, entinostat-related AE of all grades",[2]; [6],0 No. (%)
same,"Serum Na+ decrease, entinostat-related AE of all grades",[2]; [6],0 No. (%)
same,"Serum albumin decrease, entinostat-related AE of all grades",[2]; [6],0 No. (%)
same,"Serum phosphate decrease, entinostat-related AE of all grades",[2]; [6],0 No. (%)
same,"Serum urea increase, entinostat-related AE of all grades",[2]; [6],0 No. (%)
same,"Thrombocytopenia, entinostat-related AE of all grades",[2]; [6],2 (16.7) No. (%)
same,"Γ-GT elevation, entinostat-related AE of all grades",[2]; [6],2 (16.7) No. (%)
same,"α-HBDH elevation, entinostat-related AE of all grades",[2]; [6],2 (16.7) No. (%)
same,"AKP elevation, entinostat-related AE of all grades",[2]; [7],0 No. (%)
same,"ALT elevation, entinostat-related AE of all grades",[2]; [7],0 No. (%)
same,"AST elevation, entinostat-related AE of all grades",[2]; [7],0 No. (%)
same,"Abdominal pain, entinostat-related AE of all grades",[2]; [7],0 No. (%)
same,"Anemia, entinostat-related AE of all grades",[2]; [7],0 No. (%)
same,"Back pain, entinostat-related AE of all grades",[2]; [7],0 No. (%)
same,"Chest pain, entinostat-related AE of all grades",[2]; [7],0 No. (%)
same,"Creatine increase, entinostat-related AE of all grades",[2]; [7],0 No. (%)
same,"Creatinine phosphokinase increase, entinostat-related AE of all grades",[2]; [7],0 No. (%)
same,"Debilitation, entinostat-related AE of all grades",[2]; [7],0 No. (%)
same,"Diarrhea, entinostat-related AE of all grades",[2]; [7],0 No. (%)
same,"Fatigue, entinostat-related AE of all grades",[2]; [7],0 No. (%)
same,"Flatulence, entinostat-related AE of all grades",[2]; [7],0 No. (%)
same,"Headache, entinostat-related AE of all grades",[2]; [7],0 No. (%)
same,"Hypoalbuminemia, entinostat-related AE of all grades",[2]; [7],0 No. (%)
same,"Hypocalcemia, entinostat-related AE of all grades",[2]; [7],0 No. (%)
same,"Hypokalemia, entinostat-related AE of all grades",[2]; [7],0 No. (%)
same,"Hypoproteinemia, entinostat-related AE of all grades",[2]; [7],0 No. (%)
same,"LDH increase, entinostat-related AE of all grades",[2]; [7],0 No. (%)
same,"Leukopenia, entinostat-related AE of all grades",[2]; [7],0 No. (%)
same,"Limb pain, entinostat-related AE of all grades",[2]; [7],0 No. (%)
same,"Nausea, entinostat-related AE of all grades",[2]; [7],0 No. (%)
same,"Neutropenia, entinostat-related AE of all grades",[2]; [7],2 (66.7) No. (%)
same,"Palpitation, entinostat-related AE of all grades",[2]; [7],0 No. (%)
same,"Serum Ca^2+ decrease, entinostat-related AE of all grades",[2]; [7],0 No. (%)
same,"Serum Na+ decrease, entinostat-related AE of all grades",[2]; [7],0 No. (%)
same,"Serum albumin decrease, entinostat-related AE of all grades",[2]; [7],0 No. (%)
same,"Serum phosphate decrease, entinostat-related AE of all grades",[2]; [7],0 No. (%)
same,"Serum urea increase, entinostat-related AE of all grades",[2]; [7],0 No. (%)
same,"Thrombocytopenia, entinostat-related AE of all grades",[2]; [7],0 No. (%)
same,"Γ-GT elevation, entinostat-related AE of all grades",[2]; [7],0 No. (%)
same,"α-HBDH elevation, entinostat-related AE of all grades",[2]; [7],0 No. (%)
same,Patients with entinostat-related AEs,"[2]; Stage I, all 19 patients",100%
same,Dose-limiting toxicity (DLT) in Stage I,"[2]; all dose groups (3, 5, 7 mg/week)",no patients experienced a DLT; also recorded: no DLT events occurred
same,Grade 3/4 neutropenia,[2]; [8],31.6%
same,Grade 3/4 thrombocytopenia,[2]; [8],15.8%
same,Median tolerance limit (MLT),"[2]; throughout the trial, up to 7 mg/week",not achieved
same,"Dose dependence of exposure (Cmax, AUC)",[3]; 3–7 mg,increased dose proportionally; also recorded: linear relationship between AUC0-168 and entinostat dose
same,Tmax,"[3]; Day 22, 5 mg/week oral, N=12, median (Min., Max.)","0.50 (0.25, 8.00) h"
same,Tmax,"[3]; female, human, plasma, oral",~0.5 h
same,half-life,"[3]; female, human, plasma, oral",38.3 to 65.3 h
same,AUC(0-inf),[3]; [9],572 ± 122 ng·h/mL
same,Cmax,[3]; [9],49.2 ± 8.38 ng/mL
same,half-life,[3]; [9],38.3 h
same,AUC(0-inf),[3]; [10],609 ± 44.3 ng·h/mL
same,Cmax,[3]; [10],55.7 ± 38.2 ng/mL
same,Tmax,[3]; [10],0.47 h
same,half-life,[3]; [10],65.3 h
same,AUC(0-inf),[3]; [11],1070 ± 364 ng·h/mL
same,Cmax,[3]; [11],101 ± 62.1 ng/mL
same,half-life,[3]; [11],51.7 h
same,AUC(0-inf),[3]; [12],1310 ± 349 ng·h/mL
same,Cmax,[3]; [12],107 ± 63.2 ng/mL
same,half-life,[3]; [12],61.9 h
same,AUC(0-inf),[3]; [13],1380 ± 206 ng·h/mL
same,Cmax,[3]; [13],154 ± 39.2 ng/mL
same,Tmax,[3]; [13],0.55 h
same,half-life,[3]; [13],48.1 h
same,AUC(0-inf),[3]; [14],1650 ± 452 ng·h/mL
same,Cmax,[3]; [14],122 ± 76.1 ng/mL
same,half-life,[3]; [14],56.2 h
